Drawing on publication PMC4719142 (ACS Chemical Biology, 2015), this text covers IC50 for one compound.

The structures appear in SMILES notation.

One assay concerns L363 cells. Briefly: Cell viability. Type of assay: cell-based, Human. Particulars: L363, 72 h treatment, four replicates ± SEM. The essentials:
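MTS viability run in quadruplicate at the stated times and doses. Lines were grown in RPMI-1640 with 2 mM L-glutamine, 10% FBS and penicillin/streptomycin at 37 °C, 5% CO2. MTS reagent was added directly for 90 min at 37 °C. Formazan absorbance was read at 500 nm. Viability was normalised to DMSO-treated wells.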

Another assay concerns several other cell lines. To be noted: literature values across several other cell lines ref 33, 34; cited from earlier work.

Broadly, the IC50 is the concentration that inhibits the measured activity by half. Take `CN(C)c1ccc(Nc2c3ccc(NC(=O)CCN4CCCC4)cc3nc3cc(NC(=O)CCN4CCCC4)ccc23)cc1` [BRACO-19]: the values for the IC50 with L363 cells and in the assay on several other cell lines were 15.3 ± 4.3 µM and 1 to 13 µM, respectively.
